Common to all, as to type: functional
Experiment [1] has as its system Pseudomonas aeruginosa. In words: Antibacterial activity against multidrug/extremely drug-resistant/colistin-susceptible Pseudomonas aeruginosa isolate P262-101856 infected in Galleria mellonella assessed as mortality at 75 mg/kg after 24 hrs relative to control. To be noted: isolate P262-101856, 24 h. Summed up: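 Galleria mellonella larvae (about 250 mg, used within 7 days; 15 per group) were injected with 10 µL of XDR P. aeruginosa P262 at 1.0×10^3 CFU/mL. At 2 h they received a single 10 µL injection: monotherapy at 75 mg/kg, or combinations at 12.5+12.5 to 75+75 mg/kg. PBS vehicle served as control. Survival was scored over 24 h at 37 °C.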

For experiment [2], the system named is Pseudomonas aeruginosa. In words: Antibacterial activity against multidrug/extremely drug-resistant/colistin-resistant Pseudomonas aeruginosa isolate 91433 after 18 hrs by microtiter dilution assay. To be noted: isolate 91433, 18 h. The gist of the method:
(§1)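 Broth microdilution following CLSI guidelines. An overnight culture was adjusted to 0.5 McFarland in saline, then diluted 1:50 in Mueller-Hinton broth. This inoculum was added in equal volume to 2-fold serial dilutions of agent in MHB and incubated 18 h at 37 °C. MIC was the lowest concentration with no visible growth.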

For experiment [3], the system named is Acinetobacter baumannii. Briefly: Antibacterial activity against multidrug-resistant Acinetobacter baumannii AB030 after 18 hrs by microtiter dilution assay. To be noted: AB030, 18 h. Summed up: as §1
The test system of experiment [4] is Pseudomonas aeruginosa. Briefly: Antibacterial activity against multidrug/extremely drug-resistant/colistin-susceptible Pseudomonas aeruginosa isolate 100036 after 18 hrs by microtiter dilution assay. To be noted: isolate 100036, 18 h. Summed up:
as §1

The test system of experiment [5] is Pseudomonas aeruginosa. In words: Bactericidal activity against Pseudomonas aeruginosa PAO1 at 4 times antibacterial MIC after 2 hrs. The gist of the method:
(§2)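 Time-kill with P. aeruginosa PAO1. A 0.5 McFarland suspension was diluted 1:50 in LB broth and exposed to agent in PBS (pH 7.2) at 1/2×, 1×, 2× or 4× MIC at 37 °C for 6 h. Samples at 0, 10, 30, 60, 90, 120, 240 and 360 min were serially diluted in PBS, plated on LB agar, and colonies counted after 20 h at 37 °C.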

The subject of experiment [6] is Pseudomonas aeruginosa. Briefly: Bactericidal activity against Pseudomonas aeruginosa PAO1 at 0.125 times antibacterial MIC after 6 hrs.
Experiment [7] relates to Pseudomonas aeruginosa. In words: Antibacterial activity against multidrug/extremely drug-resistant/colistin-susceptible Pseudomonas aeruginosa isolate P264-104354 after 18 hrs by microtiter dilution assay. To be noted: isolate P264-104354, 18 h. Summed up: as §1
Experiment [8] concerns Pseudomonas aeruginosa. Briefly: Antibacterial activity against Pseudomonas aeruginosa PAO1 after 25 serial passages at 0.125 times MIC by microtiter dilution assay.
Experiment [9] has as its system Acinetobacter baumannii. In words: Antibacterial activity against multidrug-resistant Acinetobacter baumannii 110193 after 18 hrs by microtiter dilution assay. To be noted: Acinetobacter baumannii, 110193, 18 h. The gist of the method:
as §1

Experiment [10] relates to Pseudomonas aeruginosa. Briefly: Antibacterial activity against multidrug/extremely drug-resistant/colistin-resistant Pseudomonas aeruginosa isolate 101243 after 18 hrs by microtiter dilution assay. To be noted: isolate 101243, 18 h. Summed up: as §1
For experiment [11], the system named is Pseudomonas aeruginosa. Briefly: Antibacterial activity against multidrug/extremely drug-resistant/colistin-susceptible Pseudomonas aeruginosa isolate 101885 after 18 hrs by microtiter dilution assay. To be noted: isolate 101885, 18 h. The gist of the method: as §1
Experiment [12] has as its system Acinetobacter baumannii. Briefly: Antibacterial activity against multidrug-resistant Acinetobacter baumannii AB027 after 18 hrs by microtiter dilution assay. To be noted: AB027, 18 h. Summed up:
as §1

For experiment [13], the system named is Pseudomonas aeruginosa. In words: Antibacterial activity against Pseudomonas aeruginosa PAO1 after 18 hrs by microtiter dilution assay. To be noted: PAO1, 18 h. The gist of the method:
as §1

For experiment [14], the system named is Acinetobacter baumannii. In words: Antibacterial activity against multidrug-resistant Acinetobacter baumannii AB031 after 18 hrs by microtiter dilution assay. To be noted: AB031, 18 h. The gist of the method:
as §1

In a further experiment the test system is Klebsiella pneumoniae. Briefly: Antibacterial activity against multidrug-resistant Klebsiella pneumoniae 116381 after 18 hrs by microtiter dilution assay. To be noted: Klebsiella pneumoniae, 116381, 18 h. The gist of the method:
as §1

The test system of a further experiment is Enterobacter cloacae. Briefly: Antibacterial activity against multidrug-resistant Enterobacter cloacae 117029 after 18 hrs by microtiter dilution assay. To be noted: Enterobacter cloacae, 117029, 18 h. The gist of the method: as §1
In experiment [15] the test system is Pseudomonas aeruginosa. Briefly: Antibacterial activity against multidrug/extremely drug-resistant/colistin-susceptible Pseudomonas aeruginosa isolate P262-101856 after 18 hrs by microtiter dilution assay. To be noted: isolate P262-101856, 18 h. The gist of the method:
as §1

For experiment [16], the system named is Pseudomonas aeruginosa. In words: Antibacterial activity against multidrug/extremely drug-resistant/colistin-susceptible Pseudomonas aeruginosa isolate P259-96918 after 18 hrs by microtiter dilution assay. To be noted: isolate P259-96918, 18 h. Summed up:
as §1

The test system of experiment [17] is Pseudomonas aeruginosa. Briefly: Antibacterial activity against Pseudomonas aeruginosa PAO1 assessed as ratio of MIC after 25 serial passages to MIC before 25 serial passages by microtiter dilution assay. The gist of the method: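 Sequential passaging of wild-type PAO1 with single drugs or drug combinations. MIC was tested in MHB for 18 h. Cells from the well at half the MIC were adjusted to 0.5 McFarland in saline, diluted 1:50 in fresh MHB and used for the next MIC test. This was repeated for 25 passages, and the fold change in MIC was plotted against passage number.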

The subject of experiment [18] is Pseudomonas aeruginosa. Briefly: Bactericidal activity against Pseudomonas aeruginosa PAO1 at 4 times antibacterial MIC after 6 hrs. Summed up:
as §2

Each structure is given as a SMILES string. Values after ≈ are worked out from the molar mass of the structure shown. Active and inactive are the calls of the source. The rule behind the calls is not given here.

As a reminder, the mortality is the share of the test organisms that died. In general, MIC refers to the lowest concentration found to suppress growth. A high value points to weaker potency.

Regarding `CO[C@H]1/C=C/O[C@@]2(C)Oc3c(C)c(O)c4c(O)c(c(/C=N/N5CCN(C)CC5)c(O)c4c3C2=O)NC(=O)/C(C)=C\C=C\[C@H](C)[C@H](O)[C@@H](C)[C@@H](O)[C@@H](C)[C@H](OC(C)=O)[C@@H]1C` [RIFAMPIN], the mortality at 75 mg/kg in the experiment with Pseudomonas aeruginosa [1] was determined as 100%. The MIC in the experiment with Pseudomonas aeruginosa [2] was 16 µg/mL (≈ 19.4 µM); in the experiment on Acinetobacter baumannii [3], over 256 µg/mL; in the experiment with Pseudomonas aeruginosa [4], 16 µg/mL (≈ 19.4 µM); in the experiment on Pseudomonas aeruginosa [7], 16 µg/mL (≈ 19.4 µM); in the experiment on Acinetobacter baumannii [9] it was 2 µg/mL (≈ 2.43 µM); in the experiment with Pseudomonas aeruginosa [10], 8 µg/mL (≈ 9.72 µM). Moreover, the MIC with Pseudomonas aeruginosa [11] came out at 16 µg/mL (≈ 19.4 µM); against Acinetobacter baumannii [12], 2 µg/mL (≈ 2.43 µM); against Pseudomonas aeruginosa [13] it was 16 µg/mL (≈ 19.4 µM); in the experiment on Acinetobacter baumannii [14] it was 2 µg/mL (≈ 2.43 µM); against Klebsiella pneumoniae, 1020 µg/mL (≈ 1240 µM); in the experiment with Enterobacter cloacae, 16 µg/mL (≈ 19.4 µM). Besides, the minimal inhibitory concentration (MIC) amounted to 1020 µg/mL (≈ 1240 µM) against Pseudomonas aeruginosa [15] and 16 µg/mL (≈ 19.4 µM) with Pseudomonas aeruginosa [16]. Also, the result with Pseudomonas aeruginosa [5] and with Pseudomonas aeruginosa [8] was Active. Besides, the outcome in the experiment on Pseudomonas aeruginosa [6] was inactive.
Consider `CN(C)c1ccc(O)c2c1C[C@H]1C[C@H]3[C@H](N(C)C)C(O)=C(C(N)=O)C(=O)[C@@]3(O)C(O)=C1C2=O` [MINOCYCLINE], for which the mortality at 75 mg/kg with Pseudomonas aeruginosa [1] worked out at 100%. Moreover, the MIC was found to be 64 µg/mL (≈ 140 µM) with Pseudomonas aeruginosa [2]; 4 µg/mL (≈ 8.74 µM) in the experiment with Acinetobacter baumannii [3]; 32 µg/mL (≈ 69.9 µM) against Pseudomonas aeruginosa [4]; 64 µg/mL (≈ 140 µM) against Pseudomonas aeruginosa [7]; 2 µg/mL (≈ 4.37 µM) against Acinetobacter baumannii [9]; 4 µg/mL (≈ 8.74 µM) with Pseudomonas aeruginosa [10]. The minimal inhibitory concentration (MIC) stood at 32 µg/mL (≈ 69.9 µM) against Pseudomonas aeruginosa [11]; 1 µg/mL (≈ 2.19 µM) in the experiment with Acinetobacter baumannii [12]; 8 µg/mL (≈ 17.5 µM) in the experiment with Pseudomonas aeruginosa [13]; 2 µg/mL (≈ 4.37 µM) with Acinetobacter baumannii [14]; 128 µg/mL (≈ 280 µM) against Klebsiella pneumoniae; 128 µg/mL (≈ 280 µM) in the experiment with Enterobacter cloacae. For the same molecule, the minimal inhibitory concentration (MIC) against Pseudomonas aeruginosa [15] was 256 µg/mL (≈ 560 µM); with Pseudomonas aeruginosa [16], 32 µg/mL (≈ 69.9 µM). The result in the experiment with Pseudomonas aeruginosa [6] was inactive. In the experiment on Pseudomonas aeruginosa [17], the Ratio came out at 16. Moreover, the outcome in the experiment on Pseudomonas aeruginosa [18] was Active.

For the origin of these results see ChEMBL document CHEMBL4014308, “Amphiphilic Tobramycin-Lysine Conjugates Sensitize Multidrug Resistant Gram-Negative Bacteria to Rifampicin and Minocycline” (J Med Chem, 2017).
